# Hits are enriched below; roughly 4% of the tested compounds scored in any of these assays.
# XBP1 UPR activ: adaptive UPR (XBP1) activation | 330,000 tested, 0.33% active | AID 463104 | CHO-XBP1 luciferase reporter, IRE1-XBP1 UPR activation, luminescence; percent of tunicamycin response, DMSO as zero | activation, % at 20 µM;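 active = versus positive control, 20 µM dose yields 30% or more activation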
#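 Material: IRE1-XBP1 luciferase reporter CHO line / Quantity: one thousand reporter cells per well / Buffer or medium: F12 with 10% serum / Compound: 20 µM single concentration, DMSO 1% / Times: 6 h treatment, 37 °C / Detection: Steady-Glo luciferase glow luminescence, 10 min after reagent addition / Benchmarks: tunicamycin high, DMSO low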
# ABHD5 PLIN5 PPI: ABHD5-PLIN5 protein interaction inhibition; Split G. princeps luciferase complementation, luminescence, 4 h; inhibition, % at 4 µM; 360,000 tested, 0.78% active;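 active = inhibition above the mean inhibition across every tested compound plus 3 SD, cut at about 22% in these data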
# Target sequence (Q00G26 whole entry, looked up): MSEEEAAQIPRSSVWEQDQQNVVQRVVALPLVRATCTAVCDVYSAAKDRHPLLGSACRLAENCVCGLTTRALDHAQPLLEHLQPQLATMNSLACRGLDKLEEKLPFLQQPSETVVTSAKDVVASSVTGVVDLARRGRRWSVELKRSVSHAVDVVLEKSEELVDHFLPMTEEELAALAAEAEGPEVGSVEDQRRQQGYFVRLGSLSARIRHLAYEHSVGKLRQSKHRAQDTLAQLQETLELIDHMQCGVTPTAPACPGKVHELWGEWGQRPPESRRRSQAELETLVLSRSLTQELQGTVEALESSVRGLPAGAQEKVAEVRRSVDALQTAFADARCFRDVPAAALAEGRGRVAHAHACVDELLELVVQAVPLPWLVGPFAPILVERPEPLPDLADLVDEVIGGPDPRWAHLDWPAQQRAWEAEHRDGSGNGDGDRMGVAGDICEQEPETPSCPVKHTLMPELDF
# Target sequence (Q8WTS1 whole entry, looked up): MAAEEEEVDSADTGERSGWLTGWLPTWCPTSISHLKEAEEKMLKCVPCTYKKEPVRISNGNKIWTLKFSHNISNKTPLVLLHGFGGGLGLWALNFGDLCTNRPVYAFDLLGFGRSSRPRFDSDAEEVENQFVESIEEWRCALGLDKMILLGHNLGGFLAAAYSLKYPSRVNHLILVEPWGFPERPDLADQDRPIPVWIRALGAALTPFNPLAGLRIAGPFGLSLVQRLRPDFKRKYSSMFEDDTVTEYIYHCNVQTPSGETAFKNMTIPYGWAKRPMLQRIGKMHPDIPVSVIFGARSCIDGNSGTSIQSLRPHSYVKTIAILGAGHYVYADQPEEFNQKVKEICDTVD
# CHOP UPR activ: apoptotic UPR (CHOP) activation | CHO-CHOP luciferase reporter, luminescence; percent of tunicamycin response over DMSO baseline | activation, % at 10 µM | 330,000 tested, 0.34% active;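 active = at 10 µM dose, activation of 40% or more, normalized to positive control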
#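 Dosing – one dose, 10 µM in 0.5% DMSO · System – CHO-CHOP cells, stable luciferase reporter of PERK-eIF2a-CHOP signalling · Input – 500 cells/well · Control set – tunicamycin 10 µg/mL final as positive, DMSO-only wells as negative · Timing – 6 h compound treatment, 37 °C · Measure – % activation vs tunicamycin · Technique – luminescence read with Steady-Glo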
# Mdm2 MdmX PPI: inhibitors of human Mdm2/MdmX interaction | SaOS-2 split-luciferase Mdm2/MdmX complementation, luminescence | 330,000 tested, 3% active | inhibition, % at 8 µM | O15151+Q00987;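 active = inhibition of at least 50% at 8 µM in the primary screen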
# Exocytosis inh: blocks lytic granule exocytosis | AID 651702 | inhibition, % at 10 µM | 360,000 tested, 0.66% active | TALL-104 LAMP-1 surface exposure, flow cytometry; cells stimulated with thapsigargin and PMA;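 active = inhibition above about 55%, limit read from the data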
# Mdm2 MdmX conf: human Mdm2/MdmX binding inhibition, confirmed; shares compounds with Mdm2 MdmX PPI; luminescent assay; inhibition, % at 8 µM; 10,000 tested, 55% active; AID 489028; in the data active = inhibition above about 40%
# Full FLuc ctr: full-length luciferase inhibition in Mdm2/MdmX counter-screen. shares compounds with Mdm2 MdmX PPI. SaOS-2 full-length luciferase counterscreen, luminescence. inhibition, % at 8 µM. 6,200 tested, 77% active. AID 504607;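 active = mean inhibition at 8 µM reaching about 37%, which flags the compound as non-specific, limit read from the data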;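 also: p53-null SaOS-2 cells with luciferase driven by a doxycycline-inducible promoter; compound on cells about two nights before reading with doxycycline added after day one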
# A number is an active result; i = inactive; nt = not tested or not shown.
SMILES,XBP1 UPR activ,ABHD5 PLIN5 PPI,CHOP UPR activ,Mdm2 MdmX PPI,Exocytosis inh,Mdm2 MdmX conf,Full FLuc ctr
c1ccc(-c2cc3ccccc3[nH]2)cc1,i,i,i,i,i,nt,nt
CCOC(=O)c1c(C)nc2c(c1-c1cc(OC)ccc1OC)C(=O)c1ccccc1-2,i,i,i,i,i,nt,nt
O=C(Nc1cccc(F)c1)C1CCN(C(=O)c2ccc(Br)cc2)CC1,i,i,i,i,i,nt,nt
Cc1cc2cc(OCc3ccccc3)ccc2n1C,i,i,i,i,i,nt,nt
COc1cc(C(=O)OCC(=O)c2cc(C)n(C)c2C)cc(NC(=O)c2ccco2)c1OC,i,i,i,74,i,i,nt
C=CCn1cnc2c(c1=O)c1nc3ccccc3nc1n2/N=C/c1ccccn1,nt,i,nt,nt,i,nt,nt
CCc1nc2c(sc3nc4c(cc32)COC(C)(C)C4)c(=O)n1Cc1ccccc1,i,i,i,i,i,nt,nt
COc1cccc(CN(C)S(=O)(=O)c2ccc3c(c2)OCCO3)c1,i,i,i,i,i,nt,nt
COc1ccccc1NC(=O)c1cc2c(CO)cnc(C)c2oc1=Nc1cccc(C(N)=O)c1,i,i,i,78.8,i,40.8,90.5
CCOC(=O)N1CCN(S(=O)(=O)c2ccc(C(=O)N(CCCN(C)C)c3nc4c(F)cc(F)cc4s3)cc2)CC1,i,i,i,i,i,nt,nt
COc1ncc(-c2ccc3c(c2)S(=O)(=O)c2cccc(C(=O)NCc4ccco4)c2C3=O)cn1,i,i,i,53,i,i,nt
Cc1ccc(S(=O)(=O)Nc2cccc3ncccc23)cc1,i,i,i,i,i,nt,nt
COc1ccc(-c2nn(-c3ccccc3)cc2/C=N/Nc2ccc(S(N)(=O)=O)cc2[N+](=O)[O-])cc1OC,i,i,i,65,i,i,nt
COc1ccccc1CN1CC(C(=O)N(C)Cc2ccncc2C)CCC1=O (stereo not given),i,i,i,i,i,nt,nt
CCN1C(=O)/C(=C\c2nc3ccccc3c(=O)n2-c2ccccc2)c2ccccc21,i,i,i,51,i,i,nt
CN(C)c1ccc(C(=O)c2ccc(N(C)C)c3ccccc23)cc1,i,i,i,56,i,50,181
CCOc1ccc(C(C)=O)cc1COC(=O)CNC(=O)C12CC3CC(CC(C3)C1)C2,i,i,i,57,i,i,nt
CC(C)Oc1ccc(C(CCN)C2CCCCC2)cc1 (stereo not given),i,i,i,88.3,i,42.5,65.4
CC1CC1C(=O)Nc1nc(-c2ccccn2)cs1 (stereo not given),i,i,i,i,i,nt,nt
CCN1C(=O)c2cccc3c(S(=O)(=O)Nc4nc(C)cs4)ccc1c23,i,i,i,73,i,i,nt
Cc1ccccc1-n1nc(C)c2c(C(=O)NN)cc(-c3ccncc3)nc21,i,i,i,i,i,nt,nt
CCOC(=O)c1ccc(NC(=S)N(CCCN2CCN(CC)CC2)Cc2cccs2)cc1,i,i,i,i,i,nt,nt
CC(=O)N1N=C(c2ccccc2)CC1c1cn(Cc2ccccc2)c2ccccc12 (stereo not given),i,i,i,59,i,51,47
Cc1ccc(S(=O)(=O)N2CCOCC2)cc1C(=O)OCC(=O)N1CCc2ccccc2C1,nt,i,nt,nt,i,nt,nt
CC1(C)CC(=O)C2=C(C1)NC1=C(C(=O)c3ccccc31)C2c1ccccc1 (stereo not given),i,i,i,i,i,nt,nt
SMILES,XBP1 UPR activ,ABHD5 PLIN5 PPI,CHOP UPR activ,Mdm2 MdmX PPI,Exocytosis inh,Mdm2 MdmX conf,Full FLuc ctr
CN(C)c1ccc(-c2cc(O)c3ncccc3c2)cc1,i,i,i,92,i,84,50
Cc1ccc(-c2nc(-c3ccccc3)no2)c(Cl)c1,i,i,i,51.8,i,62.2,162.5
O=C1NC(=O)/C(=C/c2cccc([N+](=O)[O-])c2)N1,i,i,i,i,i,nt,nt
Nc1ccc(C23CC4CC(CC(C4)C2)C3)cc1,i,i,i,i,i,nt,nt
CCOc1ccc(OCC)c(NC(=O)CN2CCN(CC(=O)NC(C)C)CC2)c1,i,i,i,i,i,nt,nt
CC(=O)OC[C@]12CC[C@H]3[C@@](C)(CC[C@H]4C(C)(C)CCC[C@]34C)[C@@H]1C[C@H](C1=CC(=O)O[C@H]1OC(C)=O)O2,i,nt,i,91,nt,i,nt
COc1cccc(CN(C)C(=O)c2cc(-c3ccc(F)cc3)nc3ccccc23)c1,i,i,i,52.9,i,i,nt
COc1ccc(-c2cn(-c3ccc(OC)cc3)c3[n+]2-c2ccccc2CC3)cc1,i,i,i,57,i,i,nt

# Source: PubChem BioAssay (several laboratories)
